In ChEMBL document CHEMBL1157589, “Antifungal 3,5-disubstituted furanones: From 5-acyloxymethyl to 5-alkylidene derivatives” (Bioorg Med Chem, 2010):
In brackets after ≈: the same amount, converted by molar mass.

Assays:
Trichosporon beigelii [1] = assay: Antifungal activity against Trichosporon beigelii 1188 after 48 hrs by microdilution method; format: functional; conditions: Trichosporon beigelii, 1188, 48 h
Summary of the method: (§1)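 Yeasts held on Sabouraud dextrose agar. MIC by NCCLS M27-A broth microdilution in RPMI 1640 with L-glutamine, buffered with 0.165 M MOPS to pH 7.0. Compounds in DMSO (≤2% final), twofold dilutions 500–0.48. Final inoculum 5 × 10³ ± 0.2 cfu mL⁻¹. Incubated at 35 °C; absorbance at 540 nm read at 24 and 48 h. MIC is 80% growth inhibition versus control; run twice in duplicate.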

Lichtheimia corymbifera [2] = assay: Antifungal activity against Absidia corymbifera 272 after 24 hrs by microdilution method; format: functional; conditions: Lichtheimia corymbifera, 272, 24 h
Summary of the method: (§2)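 Filamentous strains held on Sabouraud dextrose agar. NCCLS M27-A broth microdilution in RPMI 1640 with L-glutamine and 0.165 M MOPS, pH 7.0. DMSO diluent ≤2% final; twofold dilutions 500–0.48. Inoculum 5 × 10³ ± 0.2 cfu mL⁻¹ final.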

Clavispora lusitaniae [3] = assay: Antifungal activity against Candida lusitaniae 2446/I after 48 hrs by microdilution method; format: functional; summary of the method: as §1
L1210 = assay: Cytostatic activity against mouse L1210 cells after 72 hrs by XTT assay; format: functional, cell-based; conditions: l1210
Summary of the method: (§3)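 Leukemia cells (L1210 ATCC CCL 219, CCRF-CEM ATCC CCL 119, HL-60 ATCC CCL 240) grown in 24-well plates in RPMI 1640 with fetal calf serum. Growth assessed 72 h after drug addition. Viability measured by XTT spectrophotometric assay; potency given as IC50.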

Nakaseomyces glabratus [4] = assay: Antifungal activity against Candida glabrata 20/I after 24 hrs by microdilution method; format: functional; summary of the method: as §1
Candida tropicalis [5] = assay: Antifungal activity against Candida tropicalis 156 after 24 hrs by microdilution method; format: functional; conditions: Candida tropicalis, 156, 24 h; summary of the method: as §1
[6] = test system: Trichophyton mentagrophytes; assay: Antifungal activity against Trichophyton mentagrophytes 445 after 72 hrs by microdilution method; format: functional; conditions: Trichophyton mentagrophytes, 445, 72 h
Summary of the method: (§4)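 Dermatophyte held on Sabouraud dextrose agar. M27-A microdilution in MOPS-buffered (0.165 M, pH 7.0) RPMI 1640 with L-glutamine. DMSO ≤2% final; twofold dilutions 500–0.48. Inoculum 5 × 10³ ± 0.2 cfu mL⁻¹ final. Incubated at 35 °C; MIC read visually at 72 and 120 h as 80% inhibition of control growth; determined twice in duplicate.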

Trichosporon beigelii [7] = assay: Antifungal activity against Trichosporon beigelii 1188 after 24 hrs by microdilution method; format: functional; conditions: Trichosporon beigelii, 1188, 24 h; summary of the method: as §1
Candida parapsilosis [8] = assay: Antifungal activity against Candida parapsilosis ATCC 22019 after 24 hrs by microdilution method; format: functional; conditions: Lodderomyces parapsilosis, ATCC 22019, 24 h; summary of the method: as §1
Candida albicans [9] = assay: Antifungal activity against Candida albicans ATCC 44859 after 24 hrs by microdilution method; format: functional; conditions: ATCC 44859, 24 h; summary of the method: as §1
Pichia kudriavzevii [10] = assay: Antifungal activity against Candida krusei E28 after 24 hrs by microdilution method; format: functional; conditions: E28, 24 h; summary of the method: as §1
Candida albicans [11] = assay: Antifungal activity against Candida albicans ATCC 90028 after 48 hrs by microdilution method; format: functional; conditions: ATCC 90028, 48 h; summary of the method: as §1
HeLa S3 = assay: Cytostatic activity against human HeLaS3 cells after 48 hrs by XTT assay
Candida albicans [12] = assay: Antifungal activity against Candida albicans ATCC 90028 after 24 hrs by microdilution method; format: functional; conditions: ATCC 90028, 24 h; summary of the method: as §1
HL-60 = assay: Cytostatic activity against human HL60 cells after 72 hrs by XTT assay; format: functional, cell-based; conditions: hl-60; summary of the method: as §3
Clavispora lusitaniae [13] = assay: Antifungal activity against Candida lusitaniae 2446/I after 24 hrs by microdilution method; format: functional; summary of the method: as §1
[14] = test system: Trichophyton mentagrophytes; assay: Antifungal activity against Trichophyton mentagrophytes 445 after 120 hrs by microdilution method; format: functional; conditions: Trichophyton mentagrophytes, 445, 120 h; summary of the method: as §4
Candida parapsilosis [15] = assay: Antifungal activity against Candida parapsilosis ATCC 22019 after 48 hrs by microdilution method; format: functional; conditions: Lodderomyces parapsilosis, ATCC 22019, 48 h; summary of the method: as §1
Nakaseomyces glabratus [16] = assay: Antifungal activity against Candida glabrata 20/I after 48 hrs by microdilution method; format: functional; summary of the method: as §1
Aspergillus fumigatus [17] = assay: Antifungal activity against Aspergillus fumigatus 231 after 24 hrs by microdilution method; format: functional; conditions: Aspergillus fumigatus, 231, 24 h; summary of the method: as §2
Candida tropicalis [18] = assay: Antifungal activity against Candida tropicalis 156 after 48 hrs by microdilution method; format: functional; conditions: Candida tropicalis, 156, 48 h; summary of the method: as §1
Aspergillus fumigatus [19] = assay: Antifungal activity against Aspergillus fumigatus 231 after 48 hrs by microdilution method; format: functional; conditions: Aspergillus fumigatus, 231, 48 h; summary of the method: as §2
Candida albicans [20] = assay: Antifungal activity against Candida albicans ATCC 44859 after 48 hrs by microdilution method; format: functional; conditions: ATCC 44859, 48 h; summary of the method: as §1
CCRF-CEM = assay: Cytostatic activity against human CCRF-CEM cells after 72 hrs by XTT assay; format: functional, cell-based; summary of the method: as §3
Pichia kudriavzevii [21] = assay: Antifungal activity against Candida krusei ATCC 6258 after 24 hrs by microdilution method; format: functional; conditions: ATCC 6258, 24 h; summary of the method: as §1
Pichia kudriavzevii [22] = assay: Antifungal activity against Candida krusei E28 after 48 hrs by microdilution method; format: functional; conditions: E28, 48 h; summary of the method: as §1
Pichia kudriavzevii [23] = assay: Antifungal activity against Candida krusei ATCC 6258 after 48 hrs by microdilution method; format: functional; conditions: ATCC 6258, 48 h; summary of the method: as §1
Lichtheimia corymbifera [24] = assay: Antifungal activity against Absidia corymbifera 272 after 48 hrs by microdilution method; format: functional; conditions: Lichtheimia corymbifera, 272, 48 h; summary of the method: as §2
[25] = Chemical stability in DMSO solution at 4.7 mg after 24 hrs in room temperature by HPLC analysis; format: physicochemical
[26] = Chemical stability in tetrahydrofuran solution at 4.7 mg after 24 hrs in room temperature by HPLC analysis; format: physicochemical

Row | SMILES | MIC80 (Trichosporon beigelii [1]) [µM] | MIC80 (Lichtheimia corymbifera [2]) [µM] | MIC80 (Clavispora lusitaniae [3]) [µM] | MIC80 (Nakaseomyces glabratus [4]) [µM] | MIC80 (Candida tropicalis [5]) [µM] | MIC80 [6] [µM] | MIC80 (Trichosporon beigelii [7]) [µM] | MIC80 (Candida parapsilosis [8]) [µM] | MIC80 (Candida albicans [9]) [µM] | MIC80 (Pichia kudriavzevii [10]) [µM] | MIC80 (Candida albicans [11]) [µM] | MIC80 (Candida albicans [12]) [µM] | MIC80 (Clavispora lusitaniae [13]) [µM] | MIC80 [14] [µM] | MIC80 (Candida parapsilosis [15]) [µM] | MIC80 (Nakaseomyces glabratus [16]) [µM] | MIC80 (Aspergillus fumigatus [17]) [µM] | MIC80 (Candida tropicalis [18]) [µM] | MIC80 (Aspergillus fumigatus [19]) [µM] | MIC80 (Candida albicans [20]) [µM] | further results
1 | CC(=O)OC/C=C1/C=C(c2ccc(Br)cc2)C(=O)O1 | 31.2 (≈ 10.1 µg/mL) | 31.2 (≈ 10.1 µg/mL) | 125 (≈ 40.4 µg/mL) | 31.2 (≈ 10.1 µg/mL) | 31.2 (≈ 10.1 µg/mL) | 7.81 (≈ 2.52 µg/mL) | 31.2 (≈ 10.1 µg/mL) | 31.2 (≈ 10.1 µg/mL) | 7.81 (≈ 2.52 µg/mL) | 62.5 (≈ 20.2 µg/mL) | 62.5 (≈ 20.2 µg/mL) | 31.2 (≈ 10.1 µg/mL) | 62.5 (≈ 20.2 µg/mL) | 15.6 (≈ 5.05 µg/mL) | 62.5 (≈ 20.2 µg/mL) | 62.5 (≈ 20.2 µg/mL) | 15.6 (≈ 5.05 µg/mL) | 125 (≈ 40.4 µg/mL) | 31.2 (≈ 10.1 µg/mL) | 31.2 (≈ 10.1 µg/mL) | IC50 (L1210): Not Active; IC50 (HeLa S3; Homo sapiens, HeLa S3, 48 h, read-out: IC50): 4.18 µM; IC50 (HL-60): Not Active; IC50 (CCRF-CEM; Homo sapiens, CCRF-CEM, 72 h, read-out: IC50): 4.32 µM; MIC80 (Pichia kudriavzevii [21]): 7.81 µM (≈ 2.52 µg/mL); MIC80 (Pichia kudriavzevii [22]): 62.5 µM (≈ 20.2 µg/mL); MIC80 (Pichia kudriavzevii [23]): 62.5 µM (≈ 20.2 µg/mL); MIC80 (Lichtheimia corymbifera [24]): 31.2 µM (≈ 10.1 µg/mL)
2 | CC(=O)OCC1C=C(c2ccc(Br)cc2)C(=O)O1 (configuration not stated) | 7.81 (≈ 2.43 µg/mL) | 7.81 (≈ 2.43 µg/mL) | 7.81 (≈ 2.43 µg/mL) | 1.95 (≈ 0.607 µg/mL) | 7.81 (≈ 2.43 µg/mL) | 1.95 (≈ 0.607 µg/mL) | 7.81 (≈ 2.43 µg/mL) | 3.9 (≈ 1.21 µg/mL) | 0.49 (≈ 0.152 µg/mL) | 7.81 (≈ 2.43 µg/mL) | 3.9 (≈ 1.21 µg/mL) | 3.9 (≈ 1.21 µg/mL) | 3.9 (≈ 1.21 µg/mL) | 3.9 (≈ 1.21 µg/mL) | 15.6 (≈ 4.86 µg/mL) | 1.95 (≈ 0.607 µg/mL) | 0.98 (≈ 0.305 µg/mL) | 7.81 (≈ 2.43 µg/mL) | 3.91 (≈ 1.22 µg/mL) | 1.95 (≈ 0.607 µg/mL) | Stability [25]: < 3 h; MIC80 (Pichia kudriavzevii [21]): 3.9 µM (≈ 1.21 µg/mL); MIC80 (Pichia kudriavzevii [22]): 7.81 µM (≈ 2.43 µg/mL); Stability [26]: Stable; MIC80 (Pichia kudriavzevii [23]): 7.81 µM (≈ 2.43 µg/mL); MIC80 (Lichtheimia corymbifera [24]): 15.6 µM (≈ 4.86 µg/mL)
3 | C/C=C1/C=C(c2ccc(Br)cc2)C(=O)O1 | > 500 | > 500 | > 500 | > 500 | > 500 | 31.2 (≈ 8.28 µg/mL) | > 500 | > 500 | 250 (≈ 66.3 µg/mL) | > 500 | > 500 | > 500 | > 500 | 31.2 (≈ 8.28 µg/mL) | > 500 | > 500 | > 500 | > 500 | > 500 | > 500 | IC50 (L1210): Not Active; IC50 (HeLa S3; hela s3): Not Active; IC50 (HL-60): Not Active; IC50 (CCRF-CEM; ccrf-cem): Not Active; MIC80 (Pichia kudriavzevii [21]): > 500 µM; MIC80 (Pichia kudriavzevii [22]): > 500 µM; MIC80 (Pichia kudriavzevii [23]): > 500 µM; MIC80 (Lichtheimia corymbifera [24]): > 500 µM
